From ChEMBL document CHEMBL4152356, “Amphipathic sulfonamidobenzamides mimicking small antimicrobial marine natural products; investigation of antibacterial and anti-biofilm activity against antibiotic resistant clinical isolates” (Bioorg Med Chem, 2018)

Legend:
Pseudomonas aeruginosa [1] = assay: Antibacterial activity against Pseudomonas aeruginosa clinical isolates after 24 hrs by microdilution method; type: functional
Summary of the method: (§1)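 Clinical isolate screen by broth microdilution with about 1-1.2 × 10^6 cells/ml and 24 h incubation. MIC is the lowest concentration with no growth. For isolate collections, MIC90 is the MIC inhibiting ≥90% of isolates. Multidrug resistance was defined as resistance to at least […] antimicrobial class.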

Staphylococcus aureus [2] = assay: Antibacterial activity against methicillin resistant Staphylococcus aureus 85/2082 clinical isolate after 24 hrs by microdilution method; type: functional; conditions: 85/2082, 24 h
Summary of the method: (§2)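 Broth microdilution in Mueller-Hinton broth (modified CLSI M07-A9), clinical isolates at about 1-1.2 × 10^6 cells/ml. Inoculum mixed 1:1 with serial compound dilutions; stocks made in up to 100% DMSO, final DMSO ≤1%. Incubated 24 h.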

Escherichia coli [3] = assay: Antibacterial activity against New Delhi metallo-beta-lactamase 1-producing Escherichia coli 50,676,002 clinical isolate after 24 hrs by microdilution method; type: functional; conditions: Escherichia coli, 50,676,002, 24 h; summary of the method: as §1
Pseudomonas aeruginosa [4] = assay: Antibacterial activity against New Delhi metallo-beta-lactamase 1-producing Pseudomonas aeruginosa 50,692,172 clinical isolate after 24 hrs by microdilution method; type: functional; conditions: Pseudomonas aeruginosa, 50,692,172, 24 h; summary of the method: as §1
[5] = test system: Corynebacterium glutamicum; assay: Antibacterial activity against Corynebacterium glutamicum ATCC 13032 after 48 hrs by microdilution method; type: functional; conditions: ATCC 13032, 48 h
Summary of the method: (§3)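 Broth microdilution (CLSI M07-A9, modified) in Mueller-Hinton broth; inoculum about 2.5-3 × 10^4 cells/ml mixed 1:1 with serial compound dilutions. Stock solutions in up to 100% DMSO, final DMSO ≤1%. Incubated 35 °C for 48 h.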

Klebsiella pneumoniae [6] = assay: Antibacterial activity against KPC2-producing Klebsiella pneumoniae K4725 clinical isolate after 24 hrs by microdilution method; type: functional; conditions: K4725, 24 h; summary of the method: as §1
Staphylococcus aureus [7] = assay: Antibacterial activity against methicillin resistant Staphylococcus aureus NCTC 10442 clinical isolate after 24 hrs by microdilution method; type: functional; conditions: NCTC 10442, 24 h; summary of the method: as §2
Acinetobacter baumannii [8] = assay: Antibacterial activity against oxacillinase 24-producing Acinetobacter baumannii K55-13 clinical isolate after 24 hrs by microdilution method; type: functional; conditions: K55-13, 24 h; summary of the method: as §2
Enterococcus sp. = assay: Antibacterial activity against Enterococcus sp. clinical isolates after 24 hrs by microdilution method; type: functional; summary of the method: as §1
Acinetobacter baumannii [9] = assay: Antibacterial activity against oxacillinase 23-producing Acinetobacter baumannii K47-42 clinical isolate after 24 hrs by microdilution method; type: functional; conditions: K47-42, 24 h; summary of the method: as §2
Klebsiella pneumoniae [10] = assay: Antibacterial activity against Verona integron-encoded metallo-beta-lactamase 1-producing Klebsiella pneumoniae 50,667,959 clinical isolate after 24 hrs by microdilution method; type: functional; conditions: Klebsiella pneumoniae, 50,667,959, 24 h; summary of the method: as §1
Escherichia coli [11] = assay: Antibacterial activity against Verona integron-encoded metallo-beta-lactamase 29-producing Escherichia coli 50,639,799 clinical isolate after 24 hrs by microdilution method; type: functional; conditions: Escherichia coli, 50,639,799, 24 h; summary of the method: as §1
Enterococcus faecium [12] = assay: Antibacterial activity against vancomycin resistant Enterococcus faecium K36-18 clinical isolate after 24 hrs by microdilution method; type: functional; conditions: K36-18, 24 h; summary of the method: as §2
Escherichia coli [13] = assay: Antibacterial activity against imipenem 26-type carbapenemase-producing Escherichia coli 50,857,972 clinical isolate after 24 hrs by microdilution method; type: functional; conditions: Escherichia coli, 50,857,972, 24 h; summary of the method: as §1
Acinetobacter baumannii [14] = assay: Antibacterial activity against oxacillinase 58-producing Acinetobacter baumannii K12-21 clinical isolate after 24 hrs by microdilution method; type: functional; conditions: K12-21, 24 h; summary of the method: as §2
Acinetobacter baumannii [15] = assay: Antibacterial activity against colistin-resistant oxacillinase 23-producing Acinetobacter baumannii K63-58 clinical isolate after 24 hrs by microdilution method; type: functional; conditions: K63-58, 24 h; summary of the method: as §2
Pseudomonas aeruginosa [16] = assay: Antibacterial activity against imipenem 14-type carbapenemase-producing Pseudomonas aeruginosa K4424 clinical isolate after 24 hrs by microdilution method; type: functional; conditions: K4424, 24 h; summary of the method: as §1
Pseudomonas aeruginosa [17] = assay: Antibacterial activity against Verona integron-encoded metallo-beta-lactamase-producing Pseudomonas aeruginosa 50,692,520 clinical isolate after 24 hrs by microdilution method; type: functional; conditions: Pseudomonas aeruginosa, 50,692,520, 24 h; summary of the method: as §1
Enterococcus faecium [18] = assay: Antibacterial activity against vancomycin resistant Enterococcus faecium 50,758,899 clinical isolate after 24 hrs by microdilution method; type: functional; conditions: Enterococcus faecium, 50,758,899, 24 h; summary of the method: as §2
Escherichia coli [19] = assay: Antibacterial activity against New Delhi metallo-beta-lactamase 1-producing Escherichia coli 50,739,822 clinical isolate after 24 hrs by microdilution method; type: functional; conditions: Escherichia coli, 50,739,822, 24 h; summary of the method: as §1
Staphylococcus aureus [20] = assay: Antibacterial activity against methicillin resistant Staphylococcus aureus N315 clinical isolate after 24 hrs by microdilution method; type: functional; conditions: N315, 24 h; summary of the method: as §2
Pseudomonas aeruginosa [21] = assay: Antibacterial activity against Verona integron-encoded metallo-beta-lactamase 2-producing Pseudomonas aeruginosa K347 clinical isolate after 24 hrs by microdilution method; type: functional; conditions: K347, 24 h; summary of the method: as §1
Enterococcus faecium [22] = assay: Antibacterial activity against vancomycin resistant Enterococcus faecium TUH50-22 clinical isolate after 24 hrs by microdilution method; type: functional; conditions: TUH50-22, 24 h; summary of the method: as §2
Erythrocyte = assay: Hemolytic activity against human RBC measured after 1 hr; type: cell-based
Summary of the method: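 Washed human RBCs from a healthy donor (heparinized) at 10% in PBS pH 7.4, mixed 9:1 with serial compound dilutions, 37 °C for 1 h. Baseline set by 0.5% DMSO in 50% PBS, 100% lysis by 0.05% Triton X-100. EC50 is the concentration giving 50% lysis.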

Pseudomonas aeruginosa [23] = assay: Antibacterial activity against Verona integron-encoded metallo-beta-lactamase 4-producing Pseudomonas aeruginosa K3473 clinical isolate after 24 hrs by microdilution method; type: functional; conditions: K3473, 24 h; summary of the method: as §1
Pseudomonas aeruginosa [24] = assay: Antibacterial activity against Pseudomonas aeruginosa PAO1 DSM 19880 ATCC 15692 after 48 hrs by microdilution method; type: functional; conditions: PAO1 DSM 19880 ATCC 15692, 48 h; summary of the method: as §3
Klebsiella pneumoniae [25] = assay: Antibacterial activity against oxacillinase 245-producing Klebsiella pneumoniae 50,625,602 clinical isolate after 24 hrs by microdilution method; type: functional; conditions: Klebsiella pneumoniae, 50,625,602, 24 h; summary of the method: as §1
Klebsiella pneumoniae [26] = assay: Antibacterial activity against Klebsiella pneumoniae clinical isolates after 24 hrs by microdilution method; type: functional; summary of the method: as §1
Staphylococcus aureus [27] = assay: Antibacterial activity against methicillin resistant Staphylococcus aureus IHT 99040 clinical isolate after 24 hrs by microdilution method; type: functional; conditions: IHT 99040, 24 h; summary of the method: as §2
Bacillus subtilis = assay: Antibacterial activity against Bacillus subtilis 168 ATCC 23857 after 48 hrs by microdilution method; type: functional; conditions: subsp. subtilis str. 168 ATCC 23857, 48 h; summary of the method: as §3
[28] = Selectivity index, ratio of EC50 for human RBC to MIC for methicillin resistant Staphylococcus epidermidis RP62A ATCC 35984/CCUG 31568; type: toxicity; conditions: human red blood cells (RBC), read-out: Selectivity Index
Summary of the method: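 SI = hemolytic EC50 / MRSE MIC. Hemolysis: washed human RBCs (heparinized blood, healthy adult donor) at 10% in PBS pH 7.4, mixed 9:1 with serial compound dilutions, 37 °C for 1 h. 0.05% Triton X-100 set 100% lysis, 0.5% DMSO set baseline. MIC from MHB microdilution, 35 °C, […].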

Staphylococcus aureus [29] = assay: Antibacterial activity against Staphylococcus aureus ATCC 9144 after 48 hrs by microdilution method; type: functional; conditions: ATCC 9144, 48 h; summary of the method: as §3

Structure (SMILES): CN(c1ccc(C(=O)NCCCNC(=N)N)cc1)S(=O)(=O)c1cc(C(C)(C)C)cc(C(C)(C)C)c1.Cl
- MIC (Pseudomonas aeruginosa [1]): 8 to 16 µg/mL
- MIC (Staphylococcus aureus [2]): 8 µg/mL
- MIC (Escherichia coli [3]): ≥ 32 µg/mL
- MIC (Pseudomonas aeruginosa [4]): 32 µg/mL
- MIC [5]: 2 µg/mL
- MIC (Klebsiella pneumoniae [6]): ≥ 32 µg/mL
- MIC (Staphylococcus aureus [7]): 8 µg/mL
- MIC (Acinetobacter baumannii [8]): ≥ 32 µg/mL
- MIC (Enterococcus sp.): 8 to 16 µg/mL
- MIC (Acinetobacter baumannii [9]): 32 µg/mL
- MIC (Klebsiella pneumoniae [10]): ≥ 32 µg/mL
- MIC (Escherichia coli [11]): 32 µg/mL
- MIC (Enterococcus faecium [12]): 16 µg/mL
- MIC (Escherichia coli [13]): 32 µg/mL
- MIC (Acinetobacter baumannii [14]): ≥ 32 µg/mL
- MIC (Acinetobacter baumannii [15]): ≥ 32 µg/mL
- MIC (Pseudomonas aeruginosa [16]): 32 µg/mL
- MIC (Pseudomonas aeruginosa [17]): 32 µg/mL
- MIC (Enterococcus faecium [18]): 8 µg/mL
- MIC (Escherichia coli [19]): ≥ 32 µg/mL
- MIC (Staphylococcus aureus [20]): 8 µg/mL
- MIC (Pseudomonas aeruginosa [21]): > 32 µg/mL
- MIC (Enterococcus faecium [22]): 16 µg/mL
- EC50 (Erythrocyte): 55 µg/mL
- MIC (Pseudomonas aeruginosa [23]): 32 µg/mL
- MIC (Pseudomonas aeruginosa [24]): 16 µg/mL
- MIC (Klebsiella pneumoniae [25]): ≥ 32 µg/mL
- MIC (Klebsiella pneumoniae [26]): 32 µg/mL
- MIC (Staphylococcus aureus [27]): 8 µg/mL
- MIC (Bacillus subtilis): 4 µg/mL
- selectivity ratio [28]: 14
- MIC (Staphylococcus aureus [29]): 4 µg/mL

Structure (SMILES): CC(C)(C)c1cc(C(C)(C)C)cc(S(=O)(=O)Nc2cc3ccccc3cc2C(=O)NCCNC(=N)N)c1.Cl
- MIC (Pseudomonas aeruginosa [1]): 32 to 64 µg/mL
- MIC (Staphylococcus aureus [2]): 8 µg/mL
- MIC (Escherichia coli [3]): > 32 µg/mL
- MIC (Pseudomonas aeruginosa [4]): > 64 µg/mL
- MIC [5]: 2 µg/mL
- MIC (Klebsiella pneumoniae [6]): > 32 µg/mL
- MIC (Staphylococcus aureus [7]): 8 µg/mL
- MIC (Acinetobacter baumannii [8]): 32 µg/mL
- MIC (Enterococcus sp.): 8 µg/mL
- MIC (Acinetobacter baumannii [9]): 32 µg/mL
- MIC (Klebsiella pneumoniae [10]): ≥ 32 µg/mL
- MIC (Escherichia coli [11]): ≥ 32 µg/mL
- MIC (Enterococcus faecium [12]): 8 µg/mL
- MIC (Escherichia coli [13]): > 32 µg/mL
- MIC (Acinetobacter baumannii [14]): 32 µg/mL
- MIC (Acinetobacter baumannii [15]): 32 µg/mL
- MIC (Pseudomonas aeruginosa [16]): > 64 µg/mL
- MIC (Pseudomonas aeruginosa [17]): ≥ 64 µg/mL
- MIC (Enterococcus faecium [18]): 8 µg/mL
- MIC (Escherichia coli [19]): > 32 µg/mL
- MIC (Staphylococcus aureus [20]): 4 µg/mL
- MIC (Pseudomonas aeruginosa [21]): > 64 µg/mL
- MIC (Enterococcus faecium [22]): 4 µg/mL
- EC50 (Erythrocyte): 25 µg/mL
- MIC (Pseudomonas aeruginosa [23]): ≥ 32 µg/mL
- MIC (Pseudomonas aeruginosa [24]): 32 µg/mL
- MIC (Klebsiella pneumoniae [25]): ≥ 32 µg/mL
- MIC (Klebsiella pneumoniae [26]): 16 to 32 µg/mL
- MIC (Staphylococcus aureus [27]): 8 µg/mL
- MIC (Bacillus subtilis): 4 µg/mL
- selectivity ratio [28]: 6
- MIC (Staphylococcus aureus [29]): 4 µg/mL
